Blank lines part the entries; values can stand above or below the molecule they belong to.
How the values were obtained:
[1] = target: T1, TGF-beta receptor type-1 (Homo sapiens) (UniProt P36897); experiment: Inhibition of human recombinant TGFbR1 at 500 nM related to control ULK1
T1 sequence (whole entry): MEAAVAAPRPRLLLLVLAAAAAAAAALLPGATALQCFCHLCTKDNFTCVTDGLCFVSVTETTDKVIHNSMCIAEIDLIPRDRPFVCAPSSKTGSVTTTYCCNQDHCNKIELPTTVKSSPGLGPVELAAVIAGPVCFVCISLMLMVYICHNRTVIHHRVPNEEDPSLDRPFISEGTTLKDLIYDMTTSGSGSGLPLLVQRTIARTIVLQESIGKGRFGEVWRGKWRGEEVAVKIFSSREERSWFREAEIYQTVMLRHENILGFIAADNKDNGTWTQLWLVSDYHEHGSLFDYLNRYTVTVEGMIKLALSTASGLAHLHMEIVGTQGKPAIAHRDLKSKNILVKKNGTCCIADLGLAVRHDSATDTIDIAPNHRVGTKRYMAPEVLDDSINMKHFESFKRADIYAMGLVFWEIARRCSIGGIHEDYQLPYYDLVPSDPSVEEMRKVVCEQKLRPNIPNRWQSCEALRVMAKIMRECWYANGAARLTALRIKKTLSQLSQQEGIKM

[2] = target: Vascular endothelial growth factor receptor 3 (Homo sapiens) (UniProt P35916); experiment: Inhibition of human recombinant FLT4 at 500 nM in presence of ATP by radiometric assay relative to control
Vascular endothelial growth factor receptor 3 (Homo sapiens), sequence (P35916 whole entry): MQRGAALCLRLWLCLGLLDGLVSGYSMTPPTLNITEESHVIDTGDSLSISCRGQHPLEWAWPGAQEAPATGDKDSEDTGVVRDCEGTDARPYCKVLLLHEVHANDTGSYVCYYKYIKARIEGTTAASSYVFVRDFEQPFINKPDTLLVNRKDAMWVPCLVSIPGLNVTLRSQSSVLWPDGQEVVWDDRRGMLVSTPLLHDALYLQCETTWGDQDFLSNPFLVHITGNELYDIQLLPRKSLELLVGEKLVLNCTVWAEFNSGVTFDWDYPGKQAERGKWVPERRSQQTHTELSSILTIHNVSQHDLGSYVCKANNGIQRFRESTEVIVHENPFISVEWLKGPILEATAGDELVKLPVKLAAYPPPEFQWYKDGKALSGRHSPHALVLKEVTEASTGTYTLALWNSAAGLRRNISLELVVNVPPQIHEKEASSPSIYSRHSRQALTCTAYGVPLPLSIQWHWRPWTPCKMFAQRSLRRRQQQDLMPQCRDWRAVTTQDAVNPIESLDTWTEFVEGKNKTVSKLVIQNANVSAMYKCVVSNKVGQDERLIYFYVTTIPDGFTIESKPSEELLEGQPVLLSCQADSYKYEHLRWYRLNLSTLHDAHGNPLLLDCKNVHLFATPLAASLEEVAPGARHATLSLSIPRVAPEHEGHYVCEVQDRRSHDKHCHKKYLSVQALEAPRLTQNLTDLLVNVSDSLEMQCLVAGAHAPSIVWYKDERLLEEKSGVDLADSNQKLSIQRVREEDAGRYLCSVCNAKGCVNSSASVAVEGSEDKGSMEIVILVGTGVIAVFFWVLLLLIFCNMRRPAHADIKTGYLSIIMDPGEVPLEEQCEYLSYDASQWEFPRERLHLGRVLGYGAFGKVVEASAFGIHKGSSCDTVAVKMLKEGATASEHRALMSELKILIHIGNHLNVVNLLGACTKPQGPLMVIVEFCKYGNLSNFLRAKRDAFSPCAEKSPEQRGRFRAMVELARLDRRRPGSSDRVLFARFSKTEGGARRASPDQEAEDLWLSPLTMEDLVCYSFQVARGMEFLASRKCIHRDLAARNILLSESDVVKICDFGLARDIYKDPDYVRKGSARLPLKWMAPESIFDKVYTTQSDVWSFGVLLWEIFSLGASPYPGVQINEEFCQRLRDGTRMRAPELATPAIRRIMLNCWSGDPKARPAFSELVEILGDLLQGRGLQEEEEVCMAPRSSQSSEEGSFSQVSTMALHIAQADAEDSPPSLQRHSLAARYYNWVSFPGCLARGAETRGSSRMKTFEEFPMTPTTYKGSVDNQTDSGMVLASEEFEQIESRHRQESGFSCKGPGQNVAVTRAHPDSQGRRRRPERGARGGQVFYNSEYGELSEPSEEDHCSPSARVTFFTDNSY

[3] = target: Vascular endothelial growth factor receptor 3 (Homo sapiens) (UniProt P35916); experiment: Inhibition of human recombinant FLT4 at 40 nM related to control ULK1
[4] = target: Proto-oncogene tyrosine-protein kinase ROS (Homo sapiens) (UniProt P08922); experiment: Inhibition of human recombinant ROS at 40 nM related to control ULK1
[5] = target: Leucine-rich repeat serine/threonine-protein kinase 2 (Homo sapiens) (UniProt Q5S007); experiment: Inhibition of human recombinant LRRK2 at 40 nM in presence of ATP by radiometric assay relative to control
Leucine-rich repeat serine/threonine-protein kinase 2 (Homo sapiens), sequence (Q5S007 whole entry): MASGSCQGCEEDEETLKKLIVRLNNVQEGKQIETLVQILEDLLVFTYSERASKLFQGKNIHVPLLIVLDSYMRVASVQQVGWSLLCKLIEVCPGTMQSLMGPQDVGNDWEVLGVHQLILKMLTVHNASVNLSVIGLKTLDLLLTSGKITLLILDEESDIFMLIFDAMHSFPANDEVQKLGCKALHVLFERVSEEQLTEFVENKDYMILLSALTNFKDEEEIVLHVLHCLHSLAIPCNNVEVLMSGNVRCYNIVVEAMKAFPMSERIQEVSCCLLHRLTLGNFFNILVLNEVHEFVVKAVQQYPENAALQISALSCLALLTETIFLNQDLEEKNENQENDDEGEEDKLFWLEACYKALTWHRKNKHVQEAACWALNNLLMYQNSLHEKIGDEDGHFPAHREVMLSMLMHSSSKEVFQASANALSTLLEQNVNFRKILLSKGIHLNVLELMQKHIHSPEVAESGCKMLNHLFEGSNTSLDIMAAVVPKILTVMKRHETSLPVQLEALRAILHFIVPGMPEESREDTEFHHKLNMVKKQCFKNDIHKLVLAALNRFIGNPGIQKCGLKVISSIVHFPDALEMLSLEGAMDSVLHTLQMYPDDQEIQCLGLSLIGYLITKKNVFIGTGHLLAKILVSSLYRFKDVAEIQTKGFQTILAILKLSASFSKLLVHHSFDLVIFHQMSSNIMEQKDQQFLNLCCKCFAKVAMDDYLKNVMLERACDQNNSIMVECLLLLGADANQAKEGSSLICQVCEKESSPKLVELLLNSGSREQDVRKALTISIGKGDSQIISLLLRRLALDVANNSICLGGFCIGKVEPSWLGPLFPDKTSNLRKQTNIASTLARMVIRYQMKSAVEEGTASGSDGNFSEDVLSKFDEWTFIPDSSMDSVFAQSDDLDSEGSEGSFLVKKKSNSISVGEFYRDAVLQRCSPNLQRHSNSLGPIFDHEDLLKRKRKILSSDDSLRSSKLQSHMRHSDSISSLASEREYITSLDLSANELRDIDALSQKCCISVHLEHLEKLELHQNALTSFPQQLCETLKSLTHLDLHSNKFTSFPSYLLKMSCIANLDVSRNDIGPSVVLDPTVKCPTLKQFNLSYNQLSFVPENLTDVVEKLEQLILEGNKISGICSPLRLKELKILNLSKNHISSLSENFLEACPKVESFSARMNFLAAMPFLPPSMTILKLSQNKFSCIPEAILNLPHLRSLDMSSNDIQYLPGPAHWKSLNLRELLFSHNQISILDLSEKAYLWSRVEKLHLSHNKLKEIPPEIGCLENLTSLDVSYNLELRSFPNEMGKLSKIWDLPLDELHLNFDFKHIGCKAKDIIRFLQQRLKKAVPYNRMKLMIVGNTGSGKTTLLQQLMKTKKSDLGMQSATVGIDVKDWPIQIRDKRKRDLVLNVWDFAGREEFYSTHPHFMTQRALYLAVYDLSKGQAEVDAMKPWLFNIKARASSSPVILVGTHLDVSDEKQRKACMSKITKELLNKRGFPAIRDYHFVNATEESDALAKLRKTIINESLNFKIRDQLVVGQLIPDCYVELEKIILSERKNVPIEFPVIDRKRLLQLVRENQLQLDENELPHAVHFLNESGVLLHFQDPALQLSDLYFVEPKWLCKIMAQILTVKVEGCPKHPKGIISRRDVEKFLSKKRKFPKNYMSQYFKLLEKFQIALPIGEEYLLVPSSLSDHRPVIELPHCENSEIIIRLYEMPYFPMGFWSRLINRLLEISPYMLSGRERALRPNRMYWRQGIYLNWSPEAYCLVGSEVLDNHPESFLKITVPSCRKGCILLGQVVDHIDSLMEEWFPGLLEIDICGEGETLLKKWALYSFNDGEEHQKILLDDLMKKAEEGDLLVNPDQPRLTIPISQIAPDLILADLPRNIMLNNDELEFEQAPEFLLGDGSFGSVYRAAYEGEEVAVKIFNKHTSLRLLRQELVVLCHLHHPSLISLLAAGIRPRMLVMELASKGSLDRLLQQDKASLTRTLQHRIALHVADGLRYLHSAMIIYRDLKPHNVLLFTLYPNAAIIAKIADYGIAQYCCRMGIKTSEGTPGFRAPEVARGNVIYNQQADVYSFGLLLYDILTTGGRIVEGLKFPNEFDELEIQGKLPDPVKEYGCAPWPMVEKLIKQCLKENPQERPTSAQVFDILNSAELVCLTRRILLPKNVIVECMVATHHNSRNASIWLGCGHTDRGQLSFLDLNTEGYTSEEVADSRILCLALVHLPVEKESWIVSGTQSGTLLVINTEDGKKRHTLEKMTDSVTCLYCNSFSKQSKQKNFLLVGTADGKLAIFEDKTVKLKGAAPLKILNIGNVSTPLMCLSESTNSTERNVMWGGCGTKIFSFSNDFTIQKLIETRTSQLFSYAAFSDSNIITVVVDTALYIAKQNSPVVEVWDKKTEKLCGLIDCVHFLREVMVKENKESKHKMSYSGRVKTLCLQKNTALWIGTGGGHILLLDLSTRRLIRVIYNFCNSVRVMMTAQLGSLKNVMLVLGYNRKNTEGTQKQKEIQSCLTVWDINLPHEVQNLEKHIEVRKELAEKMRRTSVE

[6] = target: T2, Serine/threonine-protein kinase Nek2 (Homo sapiens) (UniProt P51955); experiment: Inhibition of human recombinant NEK2 at 40 nM related to control ULK1
T2 sequence (whole entry): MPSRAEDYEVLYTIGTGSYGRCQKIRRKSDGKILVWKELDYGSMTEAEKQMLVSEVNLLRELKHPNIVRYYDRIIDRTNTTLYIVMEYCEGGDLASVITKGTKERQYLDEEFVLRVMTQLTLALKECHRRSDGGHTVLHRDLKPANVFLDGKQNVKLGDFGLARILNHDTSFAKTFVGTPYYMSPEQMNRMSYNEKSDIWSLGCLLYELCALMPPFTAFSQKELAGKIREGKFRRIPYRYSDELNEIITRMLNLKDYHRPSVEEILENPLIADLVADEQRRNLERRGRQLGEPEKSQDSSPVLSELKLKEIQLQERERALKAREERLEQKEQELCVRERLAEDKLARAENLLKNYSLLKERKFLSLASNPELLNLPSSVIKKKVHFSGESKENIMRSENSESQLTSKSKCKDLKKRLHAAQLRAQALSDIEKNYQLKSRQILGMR

[7] = target: T3, Calcium/calmodulin-dependent protein kinase type IV (Homo sapiens) (UniProt Q16566); experiment: Inhibition of human recombinant CaMK4 at 40 nM related to control ULK1
T3 sequence (whole entry): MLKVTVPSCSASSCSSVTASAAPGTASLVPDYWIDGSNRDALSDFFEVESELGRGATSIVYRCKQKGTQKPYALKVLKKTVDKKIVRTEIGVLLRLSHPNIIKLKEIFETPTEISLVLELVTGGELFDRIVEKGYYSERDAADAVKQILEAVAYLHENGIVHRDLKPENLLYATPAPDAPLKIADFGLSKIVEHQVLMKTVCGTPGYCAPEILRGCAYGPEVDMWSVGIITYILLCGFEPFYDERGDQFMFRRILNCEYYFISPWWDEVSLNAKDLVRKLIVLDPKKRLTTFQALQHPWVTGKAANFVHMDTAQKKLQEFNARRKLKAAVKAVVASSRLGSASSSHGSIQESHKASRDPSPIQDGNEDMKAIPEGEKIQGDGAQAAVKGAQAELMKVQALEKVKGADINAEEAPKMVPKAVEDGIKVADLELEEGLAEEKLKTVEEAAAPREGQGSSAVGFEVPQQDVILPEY

[8] = target: T4, Serine/threonine-protein kinase Sgk2 (Homo sapiens) (UniProt Q9HBY8); experiment: Inhibition of human recombinant SGK2 at 40 nM in presence of ATP by radiometric assay relative to control
T4 sequence (whole entry): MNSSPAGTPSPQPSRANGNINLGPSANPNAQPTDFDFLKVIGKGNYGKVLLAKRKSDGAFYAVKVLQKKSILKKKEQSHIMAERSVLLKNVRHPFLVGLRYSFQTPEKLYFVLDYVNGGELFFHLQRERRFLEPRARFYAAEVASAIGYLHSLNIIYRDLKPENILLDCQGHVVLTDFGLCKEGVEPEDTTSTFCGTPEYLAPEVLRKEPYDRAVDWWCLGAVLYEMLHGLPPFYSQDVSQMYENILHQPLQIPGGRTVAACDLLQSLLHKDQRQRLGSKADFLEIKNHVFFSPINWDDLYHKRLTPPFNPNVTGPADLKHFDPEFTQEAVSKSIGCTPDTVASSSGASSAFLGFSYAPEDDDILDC

[9] = target: Receptor-type tyrosine-protein kinase FLT3 (Homo sapiens) (UniProt P36888); experiment: Inhibition of human recombinant FLT3 at 40 nM in presence of ATP by radiometric assay relative to control
[10] = target: T5, Aurora kinase C (Homo sapiens) (UniProt Q9UQB9); experiment: Inhibition of human recombinant AurC at 40 nM in presence of ATP by radiometric assay relative to control
T5 sequence (whole entry): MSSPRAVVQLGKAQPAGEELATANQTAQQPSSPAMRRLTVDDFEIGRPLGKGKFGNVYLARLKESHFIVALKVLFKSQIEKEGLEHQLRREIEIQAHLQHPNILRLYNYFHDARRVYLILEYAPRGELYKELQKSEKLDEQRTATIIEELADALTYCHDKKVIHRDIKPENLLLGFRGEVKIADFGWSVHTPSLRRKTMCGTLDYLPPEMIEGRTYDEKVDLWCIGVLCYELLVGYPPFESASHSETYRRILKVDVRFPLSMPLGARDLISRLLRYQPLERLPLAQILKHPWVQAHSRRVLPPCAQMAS
Summary of the method: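 Part of a radiometric in vitro activity panel of 327 recombinant human kinases. Each kinase was tested in duplicate at one inhibitor concentration. Activity remaining was expressed as a percentage of the vehicle control, and percent inhibition was taken as 100 minus that value.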

[11] = target: Proto-oncogene tyrosine-protein kinase receptor Ret (Homo sapiens) (UniProt P07949); experiment: Inhibition of human recombinant RET at 15 nM in presence of ATP by radiometric assay relative to control
Proto-oncogene tyrosine-protein kinase receptor Ret (Homo sapiens), sequence (P07949 whole entry): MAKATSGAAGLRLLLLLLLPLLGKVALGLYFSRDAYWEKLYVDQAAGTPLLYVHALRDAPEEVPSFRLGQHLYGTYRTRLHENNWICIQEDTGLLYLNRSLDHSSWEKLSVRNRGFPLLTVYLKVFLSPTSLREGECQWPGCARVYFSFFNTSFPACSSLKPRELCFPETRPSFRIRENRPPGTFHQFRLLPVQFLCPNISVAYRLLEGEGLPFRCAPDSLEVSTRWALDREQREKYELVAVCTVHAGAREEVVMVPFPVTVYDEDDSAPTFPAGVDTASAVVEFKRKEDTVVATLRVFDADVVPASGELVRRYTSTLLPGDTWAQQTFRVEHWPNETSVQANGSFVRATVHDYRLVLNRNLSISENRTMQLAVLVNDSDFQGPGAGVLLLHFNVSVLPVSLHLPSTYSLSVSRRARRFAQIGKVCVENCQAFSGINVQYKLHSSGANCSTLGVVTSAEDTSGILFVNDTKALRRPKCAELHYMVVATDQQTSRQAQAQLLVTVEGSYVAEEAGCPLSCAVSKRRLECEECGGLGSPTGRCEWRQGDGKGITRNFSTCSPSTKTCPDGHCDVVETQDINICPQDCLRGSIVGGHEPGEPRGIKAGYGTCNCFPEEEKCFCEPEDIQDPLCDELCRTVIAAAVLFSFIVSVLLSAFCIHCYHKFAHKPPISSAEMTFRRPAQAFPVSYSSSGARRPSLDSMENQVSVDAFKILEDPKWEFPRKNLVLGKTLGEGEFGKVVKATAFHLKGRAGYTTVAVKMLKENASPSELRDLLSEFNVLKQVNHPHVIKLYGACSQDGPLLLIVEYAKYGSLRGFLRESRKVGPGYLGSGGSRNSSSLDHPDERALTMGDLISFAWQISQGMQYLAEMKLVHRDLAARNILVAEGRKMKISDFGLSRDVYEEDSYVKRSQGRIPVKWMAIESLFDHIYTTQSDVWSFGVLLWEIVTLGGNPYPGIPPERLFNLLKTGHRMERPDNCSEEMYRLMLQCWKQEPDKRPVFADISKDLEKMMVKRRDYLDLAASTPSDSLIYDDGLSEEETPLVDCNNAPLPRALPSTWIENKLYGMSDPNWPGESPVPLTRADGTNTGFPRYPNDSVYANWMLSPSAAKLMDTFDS

[12] = target: Vascular endothelial growth factor receptor 3 (Homo sapiens) (UniProt P35916); experiment: Inhibition of human recombinant FLT4 at 15 nM in presence of ATP by radiometric assay relative to control

- fold change (FC) [1]: 0
- inhibition [2]: 23%
SMILES: CNC(=O)c1ccccc1Oc1nc(Nc2cc(OC)c(OC)c(OC)c2)ncc1Br

- fold change (FC) [3]: 0.26
- fold change (FC) [4]: 0
- inhibition [5]: 3%
- fold change (FC) [6]: 0
- fold change (FC) [7]: 0
- inhibition [8]: 12%
- inhibition [9]: 19%
- inhibition [10]: 0%
SMILES: O=C(N[C@@H](C1CC1)C(F)(F)F)c1cc(-c2cnn3cc(-c4ccc(F)cc4)cnc23)cs1

- inhibition [11]: 14%
- inhibition [12]: 35%
SMILES: CC(C)[C@H](NC(=O)c1cc(-c2cnn3cc(-c4ccc(OCCN5CCCCC5)cc4)cnc23)cs1)C(F)(F)F

— ChEMBL document CHEMBL5653631, “A Potent and Selective ULK1 Inhibitor Suppresses Autophagy and Sensitizes Cancer Cells to Nutrient Stress” (iScience, 2018)
